SMILES strings stand for the structures. In brackets after ≈: the same amount, converted by molar mass.

For assay [1], the system named is Staphylococcus aureus. The experiment in a line: Antimicrobial activity against Staphylococcus aureus ATCC 25923 by microdilution method. The class given is functional. The essentials:
(§1)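 In vitro antibacterial test by microdilution. Strains were drawn from a panel of Gram-positive and Gram-negative bacteria. Ofloxacin was run as the positive control. The read-out is MIC.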

Assay [2] concerns Kocuria rhizophila. In words: Antimicrobial activity against Micrococcus luteus ATCC 9341 by microdilution method. The class given is functional. The essentials: as §1
On the technique in general: In broth dilution the organism is exposed to a series of concentrations in liquid medium.

Assay [3] relates to Trichophyton rubrum. The experiment in a line: Antimicrobial activity against Trichophyton rubrum ATCC 10218 by agar dilution method. The class given is functional. In short, it runs like this:
(§2)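 In vitro antifungal test by agar dilution against a panel of yeasts and dermatophytes. Amphotericin B served as the positive control. Activity is reported as MIC.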
For orientation: In agar dilution, organisms are placed on agar that contains the substance at set levels.

Assay [4] deals with Bacillus subtilis. In words: Antimicrobial activity against Bacillus subtilis CMCC 63501 by microdilution method. Type of assay: functional.
The test system of assay [5] is Shigella flexneri. The experiment in a line: Antimicrobial activity against Shigella flexneri ATCC 12022 by microdilution method. Type of assay: functional. In short, it runs like this: as §1
Assay [6] concerns Staphylococcus epidermidis. In words: Antimicrobial activity against Staphylococcus epidermidis ATCC 12228 by microdilution method. The class given is functional. In short, it runs like this:
as §1

Assay [7] deals with Nannizzia gypsea. The experiment in a line: Antimicrobial activity against Microsporum gypseum ATCC 14683 by agar dilution method. Type of assay: functional. In short, it runs like this: as §2
Assay [8] deals with Candida albicans. In words: Antimicrobial activity against Candida albicans ATCC 1600 by agar dilution method. The class given is functional. The essentials:
as §2

Assay [9] concerns HL-60. The experiment in a line: Cytotoxicity against human HL60 cells after 72 hrs by MTT assay. Type of assay: functional, cell-based. The conditions noted are these: HL-60, 72 h. In short, it runs like this: (§3)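 MTT viability assay on HL-60 human premyelocytic leukemia cells and P-388 murine leukemia cells. Adriamycin was included as the positive control.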
On the technique in general: Formazan colour is commonly taken as a measure of viable cells.

Assay [10] relates to Escherichia coli. In words: Antimicrobial activity against Escherichia coli ATCC 25922 by microdilution method. The class given is functional. In short, it runs like this:
as §1

Assay [11] concerns Pseudomonas aeruginosa. In words: Antimicrobial activity against Pseudomonas aeruginosa ATCC 14502 by microdilution method. The class given is functional. In short, it runs like this:
as §1

For assay [12], the system named is P388. The experiment in a line: Cytotoxicity against mouse P388 cells after 72 hrs by MTT assay. The settings on record: P388, 72 h. Type of assay: functional, cell-based. In short, it runs like this: as §3
Assay [13] concerns Saccharomyces. The experiment in a line: Antimicrobial activity against Saccharomyces sake ATCC 26421 by agar dilution method. The class given is functional. The essentials: as §2

Turning to `C[C@@H]1CC[C@]2(C)[C@H](CC[C@@H](O)[C@]2(C)O)[C@@]1(C)CCc1ccoc1`, the MIC in [1], in assay [2], in [3], in assay [4], in [5] and in [6] was above 150 µM each time. Further, the MIC in [7], in assay [8], in assay [10], in assay [11] and in [13] was above 150 µM throughout. The IC50 in assay [9] and in assay [12] was at least 10 µM each time.

On to `C/C(=C\CO)[C@@H]1C[C@@H]2[C@@]3(C)CCCC(C)(C)[C@@H]3C[C@H](O)[C@@]2(C)O1`, for which the MIC in [1], in [2], in assay [3], in [4], in assay [5] and in assay [6] was above 150 µM each time. Further, the MIC in assay [7], in assay [8], in [10], in [11] and in assay [13] was above 150 µM in each case. Besides, the IC50 in assay [9] and in assay [12] was at least 10 µM in each case.

As to `C[C@@H]1CC[C@]2(C)[C@H](CC[C@@H](O)[C@]2(C)O)[C@@]1(C)C[C@H](O)c1ccoc1`, the MIC in [1], in assay [2], in assay [3], in [4], in [5] and in [6] was above 150 µM throughout. For the same compound, the MIC in assay [7], in assay [8], in [10], in assay [11] and in assay [13] was above 150 µM in each case. Besides, the IC50 in [9] and in assay [12] was at least 10 µM throughout.

For `COC(=O)C1=CCC[C@@H]2[C@]13CC[C@H](C)[C@@]21C[C@H](c2ccoc2)O[C@H]1O[C@@H]3O`, the MIC in assay [1], in assay [2], in [3], in assay [4], in assay [5] and in assay [6] was above 150 µM throughout. In addition, the MIC in assay [7], in assay [8], in assay [10], in [11] and in assay [13] was above 150 µM in each case. The IC50 in assay [9] and in [12] was at least 10 µM throughout.

`COC(=O)C1=CCC[C@@H]2[C@]13CC[C@H](C)[C@@]21C[C@H](c2ccoc2)O[C@H]1O[C@H]3O`: the MIC in assay [1], in assay [2], in assay [3], in assay [4], in assay [5] and in assay [6] was above 150 µM in each case. Moreover, the MIC in assay [7], in [8], in assay [10], in assay [11] and in [13] was above 150 µM each time. The IC50 in assay [9] and in assay [12] was at least 10 µM in each case.

On to `C=C1C[C@H](OC(C)=O)[C@]23C(C(=O)OC)=CCC[C@H]2[C@]12C[C@H](c1ccoc1)O[C@H]2O[C@@H]3O`, for which the MIC in [1], in assay [2], in [3], in [4], in [5] and in [6] was above 150 µM in each case. Also, the MIC in assay [7], in assay [8], in [10], in assay [11] and in assay [13] was above 150 µM each time. The IC50 in [9] and in assay [12] was at least 10 µM in each case.

With `C=C1C[C@H](OC(C)=O)[C@]23C(C(=O)OC)=CCC[C@H]2[C@]12C[C@H](c1ccoc1)O[C@H]2O[C@H]3O`, the MIC in [1], in assay [2], in assay [3], in assay [4], in assay [5] and in [6] was above 150 µM in each case. The MIC in [7], in assay [8], in assay [10], in [11] and in [13] was above 150 µM each time. Also, the IC50 in assay [9] and in [12] was at least 10 µM each time.

For `C=C1CC[C@H]2[C@](C)(CO)[C@H](O)CC[C@]2(C)[C@H]1C/C=C(\C)C=O`, the minimal inhibitory concentration (MIC) in [1], in assay [2], in assay [3], in [4], in assay [5] and in [6] was above 150 µM in each case. Also, the MIC in assay [7], in assay [8], in assay [10], in assay [11] and in assay [13] was above 150 µM throughout. In addition, the IC50 in assay [9] and in [12] was at least 10 µM each time.

In the case of `CC1=CCC[C@@H]2[C@@](C)(CCC3=CCOC3)[C@H](C)CC[C@@]12C` (relative stereo), the MIC in assay [1], in assay [2], in assay [4] and in assay [6] was 43.4 µM (≈ 12.5 µg/mL) throughout. For the same compound, the IC50 in assay [9] and in [12] was at least 10 µM in each case.

On to `C[C@@H]1C(=O)CC[C@H]2[C@@]1(C)CC[C@H]1C(=O)O[C@H](c3ccoc3)C[C@]21C` (relative stereo), for which the MIC in [1], in assay [2], in assay [3], in assay [4], in assay [5] and in assay [6] was above 150 µM in each case. Also, the MIC in assay [7], in assay [8], in [10], in assay [11] and in assay [13] was above 150 µM in each case. The IC50 in [9] and in [12] was at least 10 µM throughout.

On to `C=C1[C@H](O)CC[C@@H]2[C@@]3(C)C[C@@H](c4ccoc4)OC(=O)[C@@H]3CC[C@@]12C` (relative stereo), for which the MIC in assay [1], in assay [2], in assay [3], in assay [4], in assay [5] and in assay [6] was above 150 µM throughout. Also, the MIC in [7], in [8], in assay [10], in assay [11] and in assay [13] was above 150 µM each time. Further, the IC50 in assay [9] and in assay [12] was at least 10 µM each time.

As for `C=C1CC[C@]23C(C(=O)OC)=CCC[C@H]2[C@]12C[C@H](c1ccoc1)O[C@H]2O[C@H]3O` (relative stereo), the minimum inhibitory concentration (MIC) in assay [1], in assay [2], in assay [3], in assay [4], in [5] and in assay [6] was above 150 µM each time. Besides, the MIC in [7], in [8], in [10], in assay [11] and in assay [13] was above 150 µM each time. The IC50 in assay [9] and in assay [12] was at least 10 µM in each case.

For the compound `C=C1C[C@@H]2OC(=O)C3=CCC[C@H]4[C@]15C[C@H](c1ccoc1)O[C@H]5OC(=O)[C@]324` (relative stereo), the MIC in assay [1], in assay [2], in assay [3], in [4], in assay [5] and in assay [6] was above 150 µM each time. The MIC in assay [7], in assay [8], in assay [10], in [11] and in [13] was above 150 µM throughout. The figures for the IC50 in assay [9] and in [12] were 9.42 µM and 7.45 µM, respectively.

On to `C=C1CC[C@]23C(C(=O)OC)=CCC[C@H]2[C@]12C[C@H](c1ccoc1)O[C@H]2O[C@@H]3O` (relative stereo), for which the MIC in [1], in assay [2], in assay [3], in assay [4], in assay [5] and in assay [6] was above 150 µM in each case. For the same compound, the MIC in assay [7], in [8], in [10], in assay [11] and in assay [13] was above 150 µM in each case. For the same compound, the IC50 in assay [9] and in assay [12] was at least 10 µM throughout.

Usually MIC stands for the lowest concentration that inhibits growth of the organism. A higher MIC goes with a need for much substance. What is called IC50 is the concentration needed to halve the response being measured. Read a low IC50 as greater potency in that assay.
